Series [1] can be described thus: Cytotoxicity against human HCC827 cells harboring EGFR 746 to 750 deletion mutant assessed as inhibition of cell proliferation after 72 hrs by CellTiter-Glo assay. Format: functional, cell-based. The note with it: HCC827, 72 h. (In ATP-based viability assays light output follows the ATP content of the culture.)
For series [2], the system named is A-431. The series can be described thus: Cytotoxicity against human A431 cells expressing wild-type EGFR assessed as inhibition of cell proliferation after 72 hrs by CellTiter-Glo assay. The format is cell-based. The note with it: A-431, 72 h.
The test system of series [3] is NCI-H1975. Briefly: Cytotoxicity against human NCI-H1975 cells harboring EGFR L858R/T790M double mutant assessed as inhibition of cell proliferation after 72 hrs by CellTiter-Glo assay. The format is functional, cell-based. The note with it: NCI-H1975, 72 h.
Series [4] can be described thus: Selectivity ratio of IC50 for human A431 cells expressing wild-type EGFR to IC50 for human HCC827 cells harboring EGFR 746 to 750 deletion mutant. The format is ADME, cell-based.
The species named for series [5] is Rattus norvegicus. Briefly: Hepatobiliary toxicity in Sprague-Dawley rat measured for 4 days. Format: organism-based. The note with it: in vivo, 96 h.
The target of series [6] is Epidermal growth factor receptor (Homo sapiens, UniProt P00533, L858R/T790M). Briefly: Inhibition of EGFR L858R/T790M double mutant phosphorylation in human NCI-H1975 cells after 60 mins by mesoscale multiplex assay. Format: cell-based.
A short description of series [7]: Selectivity ratio of IC50 for wild type EGFR phosphorylation in human A431 cells to IC50 for EGFR 746 to 750 deletion mutant phosphorylation in human HCC827 cells. Format: ADME, cell-based.
Series [8] concerns the target Epidermal growth factor receptor (Homo sapiens, UniProt P00533). Briefly: Inhibition of wild type EGFR phosphorylation in human A431 cells after 60 mins by mesoscale multiplex assay. The format is cell-based, A-431.
Series [9] can be described thus: Volume of distribution at steady state in Sprague-Dawley rat at 1 mg/kg, iv. Format: ADME, organism-based. The note with it: in vivo, read-out: Vdss. The method in brief: (§1)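 Male Sprague Dawley rats, 3 animals per route; mean values. IV dose 1 mg/kg as a DMSO solution. Oral dose 10 mg/kg, in one of three vehicles by compound: 1% Pluronic F68/2% HPMC/15% HPBCD/82% water–methanesulfonic acid pH 4.5; 20% HPBCD/80% water–methanesulfonic acid pH 4.0; or 1% Pluronic F68/2% HPMC/97% water–methanesulfonic acid pH 4.0.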

Series [10] is described as follows: Selectivity ratio of IC50 for human A431 cells expressing wild-type EGFR to IC50 for human NCI-H1975 cells harboring EGFR L858R/T790M double mutant. The format is ADME, cell-based.
A short description of series [11]: Selectivity ratio of IC50 for wild type EGFR phosphorylation in human A431 cells to IC50 for EGFR L858R/T790M double mutant phosphorylation in human NCI-H1975 cells. Format: ADME, cell-based.
Series [12] is described as follows: (§2) Clearance in Sprague-Dawley rat at 1 mg/kg, iv. The format is ADME, organism-based. Particulars: Sprague-Dawley, in vivo. The method in brief:
as §1

For series [13], the target named is Epidermal growth factor receptor (Homo sapiens, UniProt P00533, 746-750DEL). The series can be described thus: Inhibition of EGFR 746 to 750 deletion mutant phosphorylation in human HCC827 cells after 60 mins by mesoscale multiplex assay. The format is cell-based.
The nature of series [14]: Half life in Sprague-Dawley rat at 1 mg/kg, iv. Format: ADME, organism-based. The note with it: in vivo. The essentials:
as §1

The nature of series [15]: (§3) Oral bioavailability in Sprague-Dawley rat at 10 mg/kg. Format: ADME, organism-based. Particulars: Sprague-Dawley, in vivo. The method in brief: as §1
Series [16] is described as follows: (§4) AUC (0 to infinity) in Sprague-Dawley rat at 10 mg/kg, po. The note with it: Sprague-Dawley, in vivo. Format: ADME, organism-based. Further details: dose 10 mg/kg, route oral, time infinity. The method in brief: as §1
In series [17] the test system is Mus musculus. The series can be described thus: In vivo inhibition of EGFR L858R/T790M double mutant phosphorylation in human NCI-H1975 cells xenografted in athymic nude mouse at 30 mg/kg, po measured at 4 hrs by mesoscale multiplex assay relative to control. Format: functional. The method in brief:
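Female athymic nude mice carried matrigel plugs holding 5 x 10⁶ H1975 cells, n = 3 per group. Control or compound given at 30 mg/kg po. Plugs and plasma taken 4 h after dosing. p-EGFR in plug measured by quantitative MSD assay, given as % p-EGFR/PRAS40 vs control.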
On the technique in general: In xenograft studies the graft and the host belong to different species.

Series [18] deals with Rattus norvegicus. Described as §2. Format: ADME, organism-based. Particulars: in vivo. The method in brief: as §1
In series [19] the test system is NCI-H1975. The series can be described thus: Antitumor activity against human NCI-H1975 cells xenografted in athymic nude mouse assessed as tumor growth inhibition at 30 mg/kg, po qd administered for 2 weeks started on day 6 post tumor implantation measured on day 19 relative to control. The format is functional.
For series [20], the system named is Rattus norvegicus. The description is as §3. Format: ADME, organism-based. The note with it: in vivo. The essentials:
as §1

Series [21] deals with Rattus norvegicus. The series is described as §4. The format is ADME, organism-based. Further details: dose 10 mg/kg, route oral, time infinity. The note with it: in vivo. The essentials: as §1

pIC50: −log10 of the molar value. Active and inactive are the calls of the source.

Data on 11 compounds can be found in ChEMBL document CHEMBL3632511, “Oxopyrido[2,3-d]pyrimidines as Covalent L858R/T790M Mutant Selective Epidermal Growth Factor Receptor (EGFR) Inhibitors” (ACS Med Chem Lett, 2015).

Epidermal growth factor receptor (Homo sapiens, UniProt P00533, L858R/T790M), sequence (P00533 25-1210 T790M/L858R limits assumed): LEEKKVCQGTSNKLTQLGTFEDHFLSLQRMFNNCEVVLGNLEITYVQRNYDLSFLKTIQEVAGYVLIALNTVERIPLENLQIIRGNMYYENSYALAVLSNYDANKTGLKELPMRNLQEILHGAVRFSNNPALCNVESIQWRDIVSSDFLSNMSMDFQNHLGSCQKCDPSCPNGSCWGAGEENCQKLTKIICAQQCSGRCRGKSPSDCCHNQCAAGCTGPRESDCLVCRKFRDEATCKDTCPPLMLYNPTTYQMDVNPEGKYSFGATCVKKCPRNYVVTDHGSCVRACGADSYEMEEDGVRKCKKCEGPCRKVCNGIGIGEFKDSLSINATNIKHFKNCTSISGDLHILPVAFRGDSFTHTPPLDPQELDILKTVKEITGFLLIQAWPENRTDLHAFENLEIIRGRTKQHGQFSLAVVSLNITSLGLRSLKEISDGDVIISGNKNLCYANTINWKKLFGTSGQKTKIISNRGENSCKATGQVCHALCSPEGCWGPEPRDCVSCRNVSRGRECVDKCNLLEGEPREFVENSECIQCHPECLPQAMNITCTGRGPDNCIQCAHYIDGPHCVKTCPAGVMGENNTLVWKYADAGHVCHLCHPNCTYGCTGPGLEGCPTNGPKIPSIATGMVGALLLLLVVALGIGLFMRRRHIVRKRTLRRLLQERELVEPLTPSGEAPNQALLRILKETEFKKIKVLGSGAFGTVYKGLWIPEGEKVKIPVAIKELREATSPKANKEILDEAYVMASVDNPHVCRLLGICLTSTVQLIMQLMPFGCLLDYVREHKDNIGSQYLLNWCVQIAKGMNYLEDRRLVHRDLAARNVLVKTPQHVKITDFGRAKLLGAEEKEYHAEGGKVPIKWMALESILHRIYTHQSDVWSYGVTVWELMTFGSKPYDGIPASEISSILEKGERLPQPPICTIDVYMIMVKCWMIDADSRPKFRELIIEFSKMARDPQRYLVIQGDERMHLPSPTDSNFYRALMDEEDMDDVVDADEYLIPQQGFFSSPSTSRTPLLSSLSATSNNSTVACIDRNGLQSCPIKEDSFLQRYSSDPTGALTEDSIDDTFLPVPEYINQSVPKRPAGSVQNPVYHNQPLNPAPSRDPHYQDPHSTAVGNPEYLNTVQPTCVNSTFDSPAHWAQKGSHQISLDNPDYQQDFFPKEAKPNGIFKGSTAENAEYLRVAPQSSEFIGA
Epidermal growth factor receptor (Homo sapiens, UniProt P00533), sequence (P00533 whole entry): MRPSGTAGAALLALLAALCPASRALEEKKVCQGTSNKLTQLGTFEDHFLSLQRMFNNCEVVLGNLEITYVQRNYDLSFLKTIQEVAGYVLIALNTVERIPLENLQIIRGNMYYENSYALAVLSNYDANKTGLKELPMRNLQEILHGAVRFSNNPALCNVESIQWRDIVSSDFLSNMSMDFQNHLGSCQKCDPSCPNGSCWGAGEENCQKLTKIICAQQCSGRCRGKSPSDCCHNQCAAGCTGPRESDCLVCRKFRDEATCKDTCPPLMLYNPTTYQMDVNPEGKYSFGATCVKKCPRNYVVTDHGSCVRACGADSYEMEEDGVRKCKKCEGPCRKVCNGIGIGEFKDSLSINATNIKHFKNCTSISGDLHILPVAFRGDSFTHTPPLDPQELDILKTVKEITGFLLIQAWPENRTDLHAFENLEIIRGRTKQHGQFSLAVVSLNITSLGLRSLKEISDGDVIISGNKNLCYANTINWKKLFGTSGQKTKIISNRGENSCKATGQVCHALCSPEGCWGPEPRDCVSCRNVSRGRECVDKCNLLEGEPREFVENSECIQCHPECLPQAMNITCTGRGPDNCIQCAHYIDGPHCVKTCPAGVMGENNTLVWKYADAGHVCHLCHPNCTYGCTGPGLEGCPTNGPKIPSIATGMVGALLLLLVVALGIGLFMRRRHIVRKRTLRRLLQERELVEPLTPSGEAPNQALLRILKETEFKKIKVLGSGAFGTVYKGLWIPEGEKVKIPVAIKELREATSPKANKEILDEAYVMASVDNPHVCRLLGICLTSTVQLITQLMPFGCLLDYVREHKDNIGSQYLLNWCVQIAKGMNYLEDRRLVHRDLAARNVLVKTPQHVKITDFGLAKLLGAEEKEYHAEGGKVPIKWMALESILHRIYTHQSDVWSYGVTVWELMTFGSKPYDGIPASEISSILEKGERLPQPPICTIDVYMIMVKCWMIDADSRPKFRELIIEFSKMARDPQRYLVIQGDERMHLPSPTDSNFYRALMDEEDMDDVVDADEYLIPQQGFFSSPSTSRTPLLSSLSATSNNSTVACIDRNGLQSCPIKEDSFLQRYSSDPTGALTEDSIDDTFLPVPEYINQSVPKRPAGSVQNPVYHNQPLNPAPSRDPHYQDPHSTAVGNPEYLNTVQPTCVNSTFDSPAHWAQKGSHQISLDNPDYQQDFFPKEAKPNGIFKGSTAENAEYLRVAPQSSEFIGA
Epidermal growth factor receptor (Homo sapiens, UniProt P00533, 746-750DEL), sequence (P00533 whole entry, looked up, stated change not applied): as the sequence (P00533 whole entry) above

Regarding `C=CC(=O)Nc1cccc(-n2c(=O)c(OC)cc3cnc(Nc4ccc(N5CCN(C)CC5)cc4OC)nc32)c1`, the figures for the pIC50 in [1], in [2] and in series [3] were 7.21, 6.70 and 6.56, respectively.
In the case of `C=CC(=O)Nc1cccc(-n2c(=O)c(OC)c(C)c3cnc(Nc4ccc(N5CCN(C)CC5)cc4OC)nc32)c1`, the figures for the pIC50 in series [1], in [2] and in [3] were 7.39, 5.86 and 8.00, respectively.
For `C=CC(=O)Nc1cccc(-n2c(=O)cc(C)c3cnc(Nc4ccc(N5CCN(C)CC5)cc4OC)nc32)c1`, the “Ratio IC50” value in [4] is above 100; in series [7] it was 100; in series [10], above 100; in series [11], 100. Further, the Activity entry in series [5] is on record as “Toxic”. The pIC50 (commonly −log10 of the IC50, conventionally taken in molar units) in series [6] was 8.40; in series [8] it was 6.41; in series [1], 7.92; in series [2], 5.92; in series [13] it was 7.92; in [3] it was 8.40. Also, the Vd in [9] stood at 7.8 L/kg. In series [12], the clearance (commonly a measure of how efficiently the substance is removed, as volume per time) was 177 mL/min/kg. Also, in series [14], the half-life (as a rule, the time needed for the level to fall by half in the phase considered) is 3 h. Moreover, the bioavailability (usually the share of a dose that reaches the circulation, judged against a reference dose that is usually intravenous) in series [15] came to 9.5%. The area under the curve AUC(0-inf) (usually total exposure, with the tail of the curve extrapolated) in [16] stood at 0.18 µM·h. In addition, in series [17], the inhibition in vivo (in general, the relative decrease from the control value, in per cent) at 30 mg/kg is 90%.
In the case of `C=CC(=O)Nc1cccc(-n2c(=O)c(Cc3ccccc3)cc3cnc(Nc4ccc(N5CCN(C)CC5)cc4OC)nc32)c1`, the pIC50 in series [1] is 7.74; in series [2], 6.60; in series [3], 8.40.
On to `C=CC(=O)Nc1cccc(-n2c(=O)cc(C)c3cnc(Nc4ccc(N5CCOCC5)cc4OC)nc32)c1`, for which the negative logarithm of the IC50 (pIC50) in series [3] was below 5.00.
For the compound `C=CC(=O)Nc1cccc(-n2c(=O)ccc3cnc(Nc4ccc(N5CCN(C)CC5)cc4OC)nc32)c1`, the pIC50 is 8.52 in series [6]; 7.30 in series [8]; 8.40 in series [1]; 5.28 in series [2]; 8.52 in series [13]; 8.10 in series [3]. Besides, the “Ratio IC50” value in series [7] and in series [11] was 17 in each case. The Vd in [9] was 19 L/kg. This compound also gave a clearance in series [12] of 148 mL/min/kg. Further, in series [14], the half-life was 1.4 h. In series [15], the bioavailability was found to be 6.6%. In addition, the area under the curve AUC(0-inf) in series [16] is 0.18 µM·h.
Consider `C=CC(=O)Nc1cccc(-n2c(=O)cc(C)c3cnc(Nc4ccc(N5CCN(C)CC5)cc4)nc32)c1`, for which the results for the pIC50 in series [1], in series [2] and in series [3] were 8.15, below 5.52 and 8.40, respectively. In [17], the inhibition in vivo at 30 mg/kg was 5%.
In the case of `C=CC(=O)Nc1cccc(-n2c(=O)cc(C)c3cnc(Nc4ccc(N(C)CCN(C)C)cc4OC)nc32)c1`, in series [5], the Activity entry was “Non-toxic”. For the same compound, the pIC50 is 8.22 in [6]; 6.28 in series [8]; 7.66 in [1]; below 6.00 in series [2]; 7.92 in series [13]; 8.10 in series [3]. The Vd in series [9] was found to be 20 L/kg. This compound also showed a CL in series [18] of 128 mL/min/kg. Also, the TGI result in series [19] is “Active”. In addition, the half-life in [14] is 2.6 h. In addition, the F in series [20] stood at 21%. The AUC (commonly the area under the concentration-time curve, a measure of exposure) in [21] stood at 0.16 µM·h. This compound displayed an inhibition in vivo at 30 mg/kg in [17] of 80%.
For `C=CC(=O)Nc1cccc(-n2c(=O)cc(C)c3cnc(Nc4ccc(N5CCN(C(C)=O)CC5)cc4OC)nc32)c1`, the pIC50 in series [1] was 7.24; in series [2], below 5.30; in series [3], 7.52.
In the case of `C=CC(=O)Nc1cccc(-n2c(=O)cc(C)c3cnc(Nc4ccc(C5CCN(C)CC5)cc4OC)nc32)c1`, the pIC50 in series [1] is 7.48; in series [3], 8.40.
Turning to `C=CC(=O)Nc1cccc(-n2c(=O)cc(C)c3cnc(Nc4ccc(N5CCNCC5)cc4OC)nc32)c1`, the pIC50 is 6.68 in series [1], below 6.00 in series [2] and 7.17 in series [3].
